Data taken from ChEMBL document CHEMBL1156821, “Transforming rhinacanthin analogues from potent anticancer agents into potent antimalarial agents” (J Med Chem, 2010).
pIC50: −log10 of the molar value. Active and inactive are the calls of the source. The rule behind the calls is not given here.

Assays:
Vero = experiment: Cytotoxicity against African green monkey Vero cells by MTT assay; format: cell-based; conditions: Chlorocebus sabaeus
Plasmodium falciparum [1] = experiment: Antimalarial activity against multidrug-resistant Plasmodium falciparum K1 infected in erythrocytes after 48 hrs by [3H]hypoxanthine incorporation assay; format: functional, organism-based; conditions: for pIC50: Plasmodium falciparum, K1, read-out: IC50
Procedure, shortened: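 P. falciparum K1 (multidrug-resistant) was grown in RPMI 1640 with 20 mM HEPES, 32 mM NaHCO3, 10% […] human serum and 3% erythrocytes, at 37 C under 3% CO2. Early-ring cultures (1.5% erythrocytes, 1% parasitemia) were exposed to compound for 24 h at 0.1% final DMSO. [3H]hypoxanthine (0.5 μCi) was then added for a further 24 h, and incorporation was counted by scintillation. IC50 is the 50% growth reduction; values are the mean of six replicates; dihydroartemisinin was the reference.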

[2] = Inhibition of wild type Saccharomyces cerevisiae CK Cytochrome b-c1 complex by spectrophotometry
Procedure, shortened: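 Purified bc1 from wild-type yeast strain CKWT grown in YPGal was diluted to 8 nM. Inhibitor was added before starting with 50 μM decylubiquinol; 550 nm read at room temperature. IC50 taken from a concentration series.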

Saccharomyces cerevisiae [3] = experiment: Inhibition of electron transfer from Q(o) site to iron cluster of Saccharomyces cerevisiae CK Cytochrome b-c1 complex assessed as DQH-induced reduction of cyt bc1 complex by redoxdifference spectra
Procedure, shortened: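 Purified yeast bc1 at 2 μM in 50 mM K-phosphate with 0.05% UM; inhibitors added at final 5 μM (test) or 40 μM (stigmatellin, antimycin A). Redox difference spectra recorded as decylubiquinol-reduced bc1-inhibitor complex minus protein-inhibitor complex.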

Plasmodium falciparum [4] = experiment: Inhibition of Cytochrome b-c1 complex in Plasmodium falciparum 3D7 cell free extracts assessed as decyclobiquinol-linked cytochrome c reduction by spectrophotometry
Procedure, shortened: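 Cell-free extract of P. falciparum 3D7 was made by 20 s sonication on ice and adjusted to 0.1 mg protein/mL by Bradford assay. Steady-state decylubiquinol/cytochrome c reductase activity was read at ε550-542nm at 21 C in 50 mM potassium phosphate pH 7.5 with 2 mM EDTA, 10 mM KCN and 30 μM equine cytochrome c. Reactions were started with 50 μM decylubiquinol, compound added without preincubation, DMSO ≤0.3%. IC50 came from four-parameter sigmoidal fits of three separate assays.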

[5] = Inhibition of Cytochrome b-c1 complex in Wistar rat liver microsomes assessed as decyclobiquinol-linked cytochrome c reduction by spectrophotometry; parameters: species or system Microsome
Procedure, shortened: (§1)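 Steady-state decylubiquinol/cytochrome c reductase in yeast mitochondrial membranes (YPD-grown at 28 C) or male Wistar rat (125-170 g) liver microsomes. bc1 set to 5 nM; 50 mM K-phosphate pH 7.5, 2 mM EDTA, 10 mM KCN, 30 μM equine cytochrome c. Start: 50 μM decylubiquinol. ε550-542nm read at 21 C; no preincubation, DMSO ≤0.3%. IC50 from four-parameter sigmoidal fit, three separate assays.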

[6] = Therapeutic index, ratio of IC50 for African green monkey (Cercopithecus aethiops) Vero cells to IC50 for multidrug-resistant Plasmodium falciparum K1; format: cell-based; conditions: read-out: Ratio IC50
[7] = Inhibition of Cytochrome b-c1 complex in yeast mitochondrial membrane assessed as decyclobiquinol-linked cytochrome c reduction by spectrophotometry; format: cell membranes, Saccharomyces cerevisiae; procedure, shortened: as §1
Saccharomyces cerevisiae [8] = experiment: Inhibition of Saccharomyces cerevisiae CK Cytochrome b-c1 complex assessed as DQH-induced reduction of cyt bc1 complex by redoxdifference spectra

| SMILES | pIC50 (Vero) | pIC50 (Plasmodium falciparum [1]) | also measured |
| --- | --- | --- | --- |
| CCCCCCCCCCCCCCCCCC(=O)OCC(C)(C)CC1=C(O)C(=O)c2ccccc2C1=O | 4.81 | 6.88 |  |
| CCC(CC)C(=O)OCC(C)(C)CC1=C(O)C(=O)c2ccccc2C1=O | 3.98 | 4.78 |  |
| CCCCC(=O)OCC(C)(C)CC1=C(O)C(=O)c2ccccc2C1=O | 5.11 | 6.24 |  |
| CC(=O)OCCCC1=C(O)C(=O)c2ccccc2C1=O |  |  | IC50 (Plasmodium falciparum [1]): Not Active |
| C[C@H]1[C@@H](O)O[C@@H]2O[C@@]3(C)CC[C@H]4[C@H](C)CC[C@@H]1[C@@]24OO3 [ARTENIMOL] |  | 8.46 |  |
| CCC(C)CC(=O)OCC(C)(C)CC1=C(O)C(=O)c2ccccc2C1=O (centres undefined) | 5.64 | 6.72 |  |
| CCCCCCCCC(=O)OCC(C)(C)CC1=C(O)C(=O)c2ccccc2C1=O | 3.82 | 6.30 |  |
| CCCCCCCC(=O)OCCCC1=C(O)C(=O)c2ccccc2C1=O |  | 5.29 |  |
| CCCCCCCC(=O)OCC1(CC2=C(O)C(=O)c3ccccc3C2=O)CCCCC1 |  | 5.58 |  |
| CCCCCCCCCC(=O)OCC(C)(C)CC1=C(O)C(=O)c2ccccc2C1=O | 3.69 | 6.14 |  |
| CCCC(C)C(=O)OCC(C)(C)CC1=C(O)C(=O)c2ccccc2C1=O (centres undefined) | 6.92 | 6.92 |  |
| CCCC(=O)OCCCC1=C(O)C(=O)c2ccccc2C1=O |  |  | IC50 (Plasmodium falciparum [1]): Not Active |
| CC(=O)OCC(C)(C)CC1=C(O)C(=O)c2ccccc2C1=O | 3.86 | 4.96 |  |
| CCCCCCCCCCCCCCCC(=O)OCC(C)(C)CC1=C(O)C(=O)c2ccccc2C1=O | 5.36 | 7.52 |  |
| C/C=C(C)/C=C/C=C/[C@H](OC)[C@@H](C)[C@@H](OC)[C@@H](C)CCc1oc2c(O)c(OC)cc(OC)c2c(=O)c1C [STIGMATELLIN] |  |  | pIC50 [2]: 8.04; Activity (Saccharomyces cerevisiae [3]): Active |
| CCCCCCCCCCC(=O)OCC(C)(C)CC1=C(O)C(=O)c2ccccc2C1=O | < 3.63 | 6.15 |  |
| CCCCCCCC(=O)OCC(C)(C)CC1=C(O)C(=O)c2ccccc2C1=O | < 3.59 | 6.89 | pIC50 (Plasmodium falciparum [4]): 8.27; pIC50 [5]: 5.52; selectivity ratio [6]: > 1990; pIC50 [7]: 7.80; pIC50 [2]: 6.08; Activity (Saccharomyces cerevisiae [3]): Active |
| CCCCCC(=O)OCC(C)(C)CC1=C(O)C(=O)c2ccccc2C1=O | 3.77 | 5.95 |  |
| CCCCCCC(C)C(=O)OCC(C)(C)CC1=C(O)C(=O)c2ccccc2C1=O (centres undefined) | 6.35 | 6.96 |  |
| CCC(=O)OCC(C)(C)CC1=C(O)C(=O)c2ccccc2C1=O | 4.22 | 5.39 |  |
| CCCCCC[C@H]1C(=O)O[C@H](C)[C@H](NC(=O)c2cccc(NC=O)c2O)C(=O)O[C@@H](C)[C@@H]1OC(=O)CC(C)C |  |  | Activity (Saccharomyces cerevisiae [8]): Active |
| CCC(C)C(=O)OCC(C)(C)CC1=C(O)C(=O)c2ccccc2C1=O (centres undefined) | 6.06 | 6.66 |  |
| CCCCCCCCCCCC(=O)OCC(C)(C)CC1=C(O)C(=O)c2ccccc2C1=O | 3.60 | 6.05 |  |
| CCCCCCC(=O)OCC(C)(C)CC1=C(O)C(=O)c2ccccc2C1=O | 4.00 | 6.09 |  |
| CC[C@H](C)C(=O)OCC(C)(C)CC1=C(O)C(=O)c2ccccc2C1=O | 6.24 | 6.96 |  |
| CC(C)CC(=O)OCC(C)(C)CC1=C(O)C(=O)c2ccccc2C1=O | 6.26 | 6.39 |  |
| CC(C)C(=O)OCC(C)(C)CC1=C(O)C(=O)c2ccccc2C1=O | 3.91 | 6.04 |  |
| CCCC(=O)OCC(C)(C)CC1=C(O)C(=O)c2ccccc2C1=O | 4.14 | 6.04 |  |
| CCCCCCCCCCCCCC(=O)OCC(C)(C)CC1=C(O)C(=O)c2ccccc2C1=O | 4.23 | 7.49 | pIC50 (Plasmodium falciparum [4]): 8.10; pIC50 [5]: 5.60; selectivity ratio [6]: 1830; pIC50 [7]: 7.10; pIC50 [2]: 6.11; Activity (Saccharomyces cerevisiae [3]): Active |
